Data as given in ChEMBL document CHEMBL4049457, “Pentafluorosulfanyl-Substituted Benzopyran Analogues As New Cyclooxygenase-2 Inhibitors with Excellent Pharmacokinetics and Efficacy in Blocking Inflammation” (J Med Chem, 2017).
Blank lines part the entries; values can stand above or below the compound they belong to.

Legend:
[1] = tested on: Rattus norvegicus; experiment: Antiinflammatory activity in carrageenan induced Sprague-Dawley rat model of inflammation assessed as reduction in paw edema administered via po 0.5 hrs prior to carrageenan challenge measured 1 to 4 hrs post challenge by plethysmometer; type: functional
Outline: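 Male SD rats dosed orally in 0.5% carboxymethyl cellulose at 1, 3, 10, 30, 100 mg/kg (n = 6), vehicle control, 0.5 h before carrageenan into right hind paw. Paw volume by water-displacement plethysmometer before and after injection; percent inhibition from paw-volume increment versus controls; ED50 fitted.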

[2] = tested on: Rattus norvegicus; experiment: Antiinflammatory activity in carrageenan induced Sprague-Dawley rat model of inflammation assessed as reduction in PGE2 levels in air pouch administered via po 1 hr prior to carrageenan challenge measured 3 hrs post challenge by ELISA; type: functional
Outline: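 Male SD rats; 20 mL sterile air injected subcutaneously in back. Oral dosing in 0.5% carboxymethyl cellulose at 0.03–10 mg/kg (n = 6), vehicle control; 1 h later 6 mL 1% carrageenan into pouch (one day after pouch formation).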

[3] = tested on: Rattus norvegicus; experiment: Antiarthritic activity in adjuvant-induced Lewis rat model of arthritis assessed as reduction in movement disorder administered via oral gavage once daily starting from day 15 to 25 post adjuvant injection measured post last dose; type: functional; settings: 360 h
Outline: (§1)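 Adjuvant arthritis in male Lewis rats (170–200 g): 1 mg heat-killed M. tuberculosis in 0.2 mL mineral oil into tail base; responders (left hind paw >0.375 mL above day 0 at day 14) randomized, n = 6/group. Oral gavage once daily in 0.5% methylcellulose at 0.1–10 mg/kg, days 15–24. Day 25: plethysmometer paw volume, limb scores 0–4 (total 0–16), movement 0–3; ED50 derived.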

[4] = tested on: Rattus norvegicus; experiment: Antiarthritic activity in adjuvant-induced Lewis rat model of arthritis assessed as reduction in paw edema administered via oral gavage once daily starting from day 15 to 25 post adjuvant injection measured post last dose; type: functional; settings: 360 h; outline: as §1
[5] = tested on: Rattus norvegicus; experiment: Antiarthritic activity in adjuvant-induced Lewis rat model of arthritis assessed as reduction in arthritis score administered via oral gavage once daily starting from day 15 to 25 post adjuvant injection measured post last dose; type: functional; settings: 360 h; outline: as §1
[6] = tested on: Rattus norvegicus; experiment: Antiinociceptive activity in carrageenan induced Sprague-Dawley rat model of pain assessed as reversal of paw thermal hyperalgesia administered via po 0.5 hrs prior to carrageenan challenge measured 3 hrs post challenge; type: functional
Outline: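 Male SD rats (180–220 g), 0.2 mL 3% λ-carrageenan subcutaneously into right hind paw; oral dosing in 0.5% carboxymethyl cellulose at 1–100 mg/kg (n = 6) 0.5 h before.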

[7] = (§2) Protein binding in human plasma at 10 uM after 5 hrs by rapid equilibrium dialysis; type: ADME, cell-free; settings: read-out: PPB (converted)
Outline: (§3)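 Rapid equilibrium dialysis against human plasma for 5 h; drug in plasma and buffer chambers quantified by LC/MS; bound % = [1 − (buffer/plasma concentration)] × 100, n = 3.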

[8] = biological target: Voltage-gated inwardly rectifying potassium channel KCNH2 (Homo sapiens, UniProt Q12809); experiment: Binding affinity to human ERG up to 50 uM after 2 hrs by fluorescence polarization assay
Outline: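 Fluorescence polarization tracer displacement kit: hERG membrane plus red tracer with compound or positive control, 2 h at room temperature, read with polarized excitation/emission filters; dofetilide-binding surrogate for hERG.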

[9] = biological target: Prostaglandin G/H synthase 1 (Homo sapiens, UniProt P23219); experiment: Inhibition of human COX-1 preincubated for 15 mins followed by fluorometric substrate/heme addition for 15 mins subsequently incubated with arachidonic acid for 2 mins by fluorescence analysis; type: ADME
[10] = biological target: T1, Prostaglandin G/H synthase 2 (Homo sapiens, UniProt P35354); experiment: Inhibition of recombinant human COX-2 preincubated for 15 mins followed by fluorometric substrate/heme addition for 15 mins subsequently incubated with arachidonic acid for 2 mins by fluorescence analysis
T1 sequence (P35354 whole entry): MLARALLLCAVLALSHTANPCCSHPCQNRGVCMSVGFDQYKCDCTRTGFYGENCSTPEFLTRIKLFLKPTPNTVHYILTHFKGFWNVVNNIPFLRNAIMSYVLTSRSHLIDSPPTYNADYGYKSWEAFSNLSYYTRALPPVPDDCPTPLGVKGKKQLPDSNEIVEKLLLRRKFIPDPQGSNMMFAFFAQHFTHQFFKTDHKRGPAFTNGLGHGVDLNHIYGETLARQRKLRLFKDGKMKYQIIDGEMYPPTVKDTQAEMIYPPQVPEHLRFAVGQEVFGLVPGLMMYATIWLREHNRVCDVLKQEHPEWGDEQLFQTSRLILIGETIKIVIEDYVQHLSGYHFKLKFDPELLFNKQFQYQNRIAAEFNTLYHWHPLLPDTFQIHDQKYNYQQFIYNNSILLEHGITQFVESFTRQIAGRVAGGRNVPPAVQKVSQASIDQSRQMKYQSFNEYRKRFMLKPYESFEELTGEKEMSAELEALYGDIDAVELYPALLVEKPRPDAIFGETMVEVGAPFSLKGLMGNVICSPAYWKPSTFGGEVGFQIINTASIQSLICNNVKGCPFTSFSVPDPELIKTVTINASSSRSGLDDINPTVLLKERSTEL

[11] = tested on: Plasma; experiment: as §2; type: ADME, cell-free; settings: 5 h, 10 µM; outline: as §3
[12] = tested on: Rattus norvegicus; experiment: Antiarthritic activity in adjuvant-induced Lewis rat model of arthritis assessed as inhibition of movement disorder score at 10 mg/kg administered via oral gavage every 5 days starting from day 15 to 25 post adjuvant injection measured post last dose; type: functional
Outline: (§4)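 Lewis male rats (170–200 g) given 1 mg heat-killed M. tuberculosis in 0.2 mL mineral oil at tail base; rats with left hind paw volume increase >0.375 mL by day 14 selected. Compound dosed orally at 10 mg/kg every 5 days from day 15 (two doses). Scored day 25: paw volume, arthritis 0–16 (erythema/swelling), movement 0–3.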

[13] = AUC (0 to infinity) in Sprague-Dawley rat at 5 mg/kg, po administered via gastric gavage by LC-MS/MS analysis; type: ADME, organism-based; design: dose 5 mg/kg, route oral, time infinity; settings: in vivo
[14] = Cmax in Sprague-Dawley rat at 5 mg/kg, iv by LC-MS/MS analysis; type: ADME, organism-based; design: dose 5 mg/kg, route intravenous; settings: in vivo
[15] = Tmax in Sprague-Dawley rat at 5 mg/kg, iv by LC-MS/MS analysis; type: ADME, organism-based; settings: in vivo
[16] = tested on: Rattus norvegicus; experiment: Antiarthritic activity in adjuvant-induced Lewis rat model of arthritis assessed as inhibition of arthritis score at 10 mg/kg administered via oral gavage every 5 days starting from day 15 to 25 post adjuvant injection measured post last dose; type: functional; outline: as §4
[17] = Half-life in Sprague-Dawley rat at 5 mg/kg, po administered via gastric gavage by LC-MS/MS analysis; type: ADME, organism-based; settings: in vivo
[18] = tested on: Rattus norvegicus; experiment: Antiarthritic activity in adjuvant-induced Lewis rat model of arthritis assessed as inhibition of paw edema score at 10 mg/kg administered via oral gavage every 5 days starting from day 15 to 25 post adjuvant injection measured post last dose; type: functional; outline: as §4
[19] = Half-life in Sprague-Dawley rat at 5 mg/kg, iv by LC-MS/MS analysis; type: ADME, organism-based; settings: in vivo
[20] = Tmax in Sprague-Dawley rat at 5 mg/kg, po administered via gastric gavage by LC-MS/MS analysis; type: ADME, organism-based; settings: in vivo
[21] = Oral bioavailability in Sprague-Dawley rat at 5 mg/kg administered via gastric gavage by LC-MS/MS analysis; type: ADME, organism-based; settings: in vivo
[22] = AUC (0 to infinity) in Sprague-Dawley rat at 5 mg/kg, iv by LC-MS/MS analysis; type: ADME, organism-based; design: dose 5 mg/kg, time infinity, route intravenous; settings: in vivo
[23] = Cmax in Sprague-Dawley rat at 5 mg/kg, po administered via gastric gavage by LC-MS/MS analysis; type: ADME, organism-based; design: dose 5 mg/kg, route oral; settings: in vivo

Sequence of Voltage-gated inwardly rectifying potassium channel KCNH2 (Q12809 whole entry): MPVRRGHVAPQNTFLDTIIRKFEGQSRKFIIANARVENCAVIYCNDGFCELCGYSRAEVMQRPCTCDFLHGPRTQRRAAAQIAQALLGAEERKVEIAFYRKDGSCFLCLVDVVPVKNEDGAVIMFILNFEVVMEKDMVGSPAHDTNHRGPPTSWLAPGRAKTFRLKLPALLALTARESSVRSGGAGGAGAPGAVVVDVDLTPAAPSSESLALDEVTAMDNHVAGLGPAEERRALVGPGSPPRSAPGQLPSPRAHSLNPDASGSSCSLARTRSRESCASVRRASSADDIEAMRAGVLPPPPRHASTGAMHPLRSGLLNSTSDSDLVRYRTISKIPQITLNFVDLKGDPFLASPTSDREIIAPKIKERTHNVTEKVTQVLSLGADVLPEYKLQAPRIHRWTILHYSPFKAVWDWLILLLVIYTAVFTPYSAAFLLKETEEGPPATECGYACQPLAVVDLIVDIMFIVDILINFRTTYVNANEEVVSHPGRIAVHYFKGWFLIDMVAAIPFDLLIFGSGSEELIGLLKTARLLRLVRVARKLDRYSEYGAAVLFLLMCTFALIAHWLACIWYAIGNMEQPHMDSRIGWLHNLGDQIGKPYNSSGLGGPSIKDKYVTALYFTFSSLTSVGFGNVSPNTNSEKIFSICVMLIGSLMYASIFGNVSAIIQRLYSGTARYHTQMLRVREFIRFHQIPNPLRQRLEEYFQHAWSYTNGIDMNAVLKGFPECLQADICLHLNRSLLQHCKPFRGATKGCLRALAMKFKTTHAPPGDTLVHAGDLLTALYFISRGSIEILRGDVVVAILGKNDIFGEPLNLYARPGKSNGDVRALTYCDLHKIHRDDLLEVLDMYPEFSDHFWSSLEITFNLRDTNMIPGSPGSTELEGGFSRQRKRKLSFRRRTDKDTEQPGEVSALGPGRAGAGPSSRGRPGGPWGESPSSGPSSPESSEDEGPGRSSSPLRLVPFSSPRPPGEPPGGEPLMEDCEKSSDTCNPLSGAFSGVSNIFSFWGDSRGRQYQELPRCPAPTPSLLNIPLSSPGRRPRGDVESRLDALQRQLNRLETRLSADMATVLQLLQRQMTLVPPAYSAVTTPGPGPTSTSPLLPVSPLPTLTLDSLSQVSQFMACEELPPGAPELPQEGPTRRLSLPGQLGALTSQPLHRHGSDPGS
Sequence of Prostaglandin G/H synthase 1 (P23219 whole entry): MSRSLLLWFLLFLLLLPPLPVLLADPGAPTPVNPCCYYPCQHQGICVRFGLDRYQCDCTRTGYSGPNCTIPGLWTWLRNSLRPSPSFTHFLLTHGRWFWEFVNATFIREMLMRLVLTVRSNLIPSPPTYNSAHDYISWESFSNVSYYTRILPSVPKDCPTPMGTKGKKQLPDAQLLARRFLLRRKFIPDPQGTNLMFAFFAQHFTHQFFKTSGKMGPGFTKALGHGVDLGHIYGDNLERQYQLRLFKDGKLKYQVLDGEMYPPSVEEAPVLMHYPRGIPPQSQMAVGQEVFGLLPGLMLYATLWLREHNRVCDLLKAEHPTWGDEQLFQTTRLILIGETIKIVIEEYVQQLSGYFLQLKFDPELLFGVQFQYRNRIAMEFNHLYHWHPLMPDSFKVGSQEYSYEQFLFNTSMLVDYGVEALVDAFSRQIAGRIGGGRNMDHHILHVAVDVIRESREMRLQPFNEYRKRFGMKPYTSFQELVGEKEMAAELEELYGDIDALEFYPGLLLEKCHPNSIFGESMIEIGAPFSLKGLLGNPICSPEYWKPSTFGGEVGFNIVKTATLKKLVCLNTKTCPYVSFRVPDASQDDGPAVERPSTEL

SMILES: Cc1ccc(-c2cc(C(F)(F)F)nn2-c2ccc(S(N)(=O)=O)cc2)cc1 [CELECOXIB]
ED50 [1]: 2.8 mg/kg | ED50 [2]: 0.69 mg/kg | ED50 [3]: 9.2 mg/kg | ED50 [4]: 1.6 mg/kg | ED50 [5]: 0.71 mg/kg | ED50 [6]: 5 mg/kg

fraction unbound at 5 h, 10 µM [7]: 0.0005 | IC50 [9]: > 10000 nM | IC50 [10]: 26 nM
SMILES: Cc1cc(S(F)(F)(F)(F)F)cc2c1OC(C(F)(F)F)C(C(=O)O)=C2 (centres undefined)
Activity [8]: Not Active

PPB [11]: 99.82%
SMILES: CN(C)CCCN1c2ccccc2Sc2ccc(Cl)cc21.Cl [CHLORPROMAZINE HYDROCHLORIDE]

IC50 [9]: > 10000 nM | IC50 [10]: 60 nM
SMILES: CCc1cc(S(F)(F)(F)(F)F)cc2c1OC(C(F)(F)F)C(C(=O)O)=C2 (centres undefined)
Activity [8]: Not Active

IC50 [9]: > 10000 nM | IC50 [10]: 302 nM
SMILES: O=C(O)C1=Cc2cc(S(F)(F)(F)(F)F)ccc2O[C@H]1C(F)(F)F

fraction unbound at 5 h, 10 µM [7]: 0.0004 | IC50 [9]: > 30000 nM | IC50 [10]: 10 nM
SMILES: O=C(O)C1=Cc2cc(S(F)(F)(F)(F)F)ccc2O[C@@H]1C(F)(F)F
Activity [8]: Not Active

fraction unbound at 5 h, 10 µM [7]: 0.001 | AUC(0-inf) [13]: 414 µg·h/mL | Cmax [14]: 31700 ng/mL | Tmax [15]: 1.98 min | IC50 [9]: > 10000 nM | half-life [17]: 12.5 h | IC50 [10]: 18 nM | half-life [19]: 17.3 h | Tmax [20]: 7.75 h | bioavailability [21]: 100 to 114% | AUC(0-inf) [22]: 364 µg·h/mL | Cmax [23]: 15300 ng/mL
SMILES: O=C(O)C1=Cc2cc(S(F)(F)(F)(F)F)ccc2OC1C(F)(F)F (centres undefined)
Activity [1]: Dose-dependent effect | ED50 [1]: 4 mg/kg | inhibition in vivo at 10 mg/kg [12]: 79.2% | Activity [8]: Not Active | Activity [2]: Dose-dependent effect | ED50 [2]: 0.37 mg/kg | inhibition in vivo at 10 mg/kg [16]: 69.6% | ED50 [3]: 0.12 mg/kg | inhibition in vivo at 10 mg/kg [18]: 66.9% | ED50 [4]: 0.093 mg/kg | ED50 [5]: 0.094 mg/kg | Activity [6]: Dose-dependent effect | ED50 [6]: 2.8 mg/kg

IC50 [9]: > 10000 nM | IC50 [10]: 56 nM
SMILES: O=C(O)C1=Cc2cc(S(F)(F)(F)(F)F)cc(Br)c2OC1C(F)(F)F (racemic)

fraction unbound at 5 h, 10 µM [7]: 0.0006 | IC50 [9]: > 10000 nM | IC50 [10]: > 10000 nM
SMILES: O=C(O)C1=Cc2ccc(S(F)(F)(F)(F)F)cc2OC1C(F)(F)F (centres undefined)

fraction unbound at 5 h, 10 µM [7]: 0.0008 | IC50 [9]: > 10000 nM | IC50 [10]: 190 nM
SMILES: CCCCc1cc(S(F)(F)(F)(F)F)cc2c1OC(C(F)(F)F)C(C(=O)O)=C2 (centres undefined)
Activity [8]: Not Active

IC50 [9]: > 10000 nM | IC50 [10]: 46 nM
SMILES: CCCc1cc(S(F)(F)(F)(F)F)cc2c1OC(C(F)(F)F)C(C(=O)O)=C2 (centres undefined)
Activity [8]: Not Active

fraction unbound at 5 h, 10 µM [7]: 0.0009 | IC50 [9]: > 10000 nM | IC50 [10]: 8 nM
SMILES: O=C(O)C1=Cc2cc(S(F)(F)(F)(F)F)cc(Br)c2O[C@@H]1C(F)(F)F

IC50 [9]: > 10000 nM | IC50 [10]: > 10000 nM
SMILES: O=CC1=Cc2cc(S(F)(F)(F)(F)F)ccc2OC1C(F)(F)F (centres undefined)

IC50 [9]: > 10000 nM | IC50 [10]: > 10000 nM
SMILES: O=CC1=Cc2cc(S(F)(F)(F)(F)F)cc(Br)c2OC1C(F)(F)F (centres undefined)

fraction unbound at 5 h, 10 µM [7]: 0.0005 | IC50 [9]: > 10000 nM | IC50 [10]: 340 nM
SMILES: O=C(O)C1=Cc2cc(S(F)(F)(F)(F)F)cc(Br)c2O[C@H]1C(F)(F)F

IC50 [9]: > 10000 nM | IC50 [10]: > 100000 nM
SMILES: O=C(O)C1=Cc2cc(S(F)(F)(F)(F)F)cc(Cc3ccccc3)c2OC1C(F)(F)F (centres undefined)
